In ChEMBL document CHEMBL1146776, “Identification and optimization of novel partial agonists of neuromedin B receptor using parallel synthesis” (Bioorg Med Chem Lett, 2004):

What follows are compounds tested against T1, Neuromedin-B receptor (Homo sapiens, UniProt P28336) (assay: Affinity of [125I][D-Tyr0]-NMB to human Neuromedin B receptor expressed in HEK293 cells). Details: not given.
Type: cell-based
Outline: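 Whole-cell competition binding on HEK293 cells stably transfected with hNMBR, 1 · 10⁶ cells per well in DMEM. Incubation 1 h at room temperature with 150 pM ¹²⁵I-[D-Tyr0]NMB (2200 Ci/mmol). Bound and free ligand separated by filtration; bound counts read by scintillation counting.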

T1 sequence (P28336 whole entry): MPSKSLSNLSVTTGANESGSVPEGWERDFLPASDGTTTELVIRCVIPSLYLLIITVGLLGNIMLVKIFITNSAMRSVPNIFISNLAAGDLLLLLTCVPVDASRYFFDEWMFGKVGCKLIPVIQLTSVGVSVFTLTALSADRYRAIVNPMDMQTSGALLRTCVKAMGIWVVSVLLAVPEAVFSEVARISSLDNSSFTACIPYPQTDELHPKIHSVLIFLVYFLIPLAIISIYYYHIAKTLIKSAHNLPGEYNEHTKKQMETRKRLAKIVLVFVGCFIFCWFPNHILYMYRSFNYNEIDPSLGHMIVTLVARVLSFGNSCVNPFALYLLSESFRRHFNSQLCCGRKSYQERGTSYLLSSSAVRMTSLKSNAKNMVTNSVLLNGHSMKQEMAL

Structure (SMILES) | IC50 [nM]
CC(C)c1cccc(C(C)C)c1NC(=O)NC1(C(=O)NCC2(c3ccccn3)CCCCC2)CCc2[nH]c3cc(Br)ccc3c2C1 (stereo not given) | 2140
CC(C)c1cccc(C(C)C)c1NC(=O)NC1(C(=O)NCC2(c3ccccn3)CCCCC2)CCc2[nH]c3cccc(C(=O)O)c3c2C1 (stereo not given) | > 10000
O=C(Nc1ccc([N+](=O)[O-])cc1)NC1(C(=O)NCC2(c3ccccn3)CCS(=O)(=O)CC2)CCc2[nH]c3ccccc3c2C1 (stereo not given) | > 10000
O=C(NC1CCCCC1)NC1(C(=O)NCC2(c3ccccn3)CCCCC2)CCc2[nH]c3ccccc3c2C1 (stereo not given) | 3920
CC(C)(CNC(=O)C1(NC(=O)Nc2ccc([N+](=O)[O-])cc2)CCc2[nH]c3ccccc3c2C1)c1ccccn1 (stereo not given) | 10000
CC(C)c1cccc(C(C)C)c1NC(=O)NC1(C(=O)NCC2(c3ccccn3)CCCCC2)CCc2[nH]c3cccc([N+](=O)[O-])c3c2C1 (stereo not given) | > 10000
CC(=O)c1cccc(NC(=O)NC2(C(=O)NCC3(c4ccccn4)CCCCC3)CCc3[nH]c4ccccc4c3C2)c1 (stereo not given) | 2270
NC(=O)NC1(C(=O)NCC2(c3ccccn3)CCCCC2)CCc2[nH]c3ccccc3c2C1 (stereo not given) | > 10000
Cc1cccc(C)c1NC(=O)NC1(C(=O)NCC2(c3ccccn3)CCCCC2)CCc2[nH]c3ccccc3c2C1 (stereo not given) | 5490
CC(C)c1cccc(C(C)C)c1NC(=O)NC1(C(=O)NCC2(c3ccccn3)CC2)CCc2[nH]c3ccccc3c2C1 (stereo not given) | 3350
O=C(Nc1ccc([N+](=O)[O-])cc1)NC1(C(=O)NCCc2ccccn2)CCc2[nH]c3ccccc3c2C1 (stereo not given) | > 10000
COc1ccccc1NC(=O)NC1(C(=O)NCC2(c3ccccn3)CCCCC2)CCc2[nH]c3ccccc3c2C1 (stereo not given) | 8720
CC(C)c1cccc(C(C)C)c1NC(=O)NC1(C(=O)NCC(C)(C)c2ccccn2)CCc2[nH]c3ccccc3c2C1 (stereo not given) | 4150
O=C(Nc1ccc(OC(F)(F)F)cc1)NC1(C(=O)NCC2(c3ccccn3)CCCCC2)CCc2[nH]c3ccccc3c2C1 (stereo not given) | 3040
CCNC(=O)NC1(C(=O)NCC2(c3ccccn3)CCCCC2)CCc2[nH]c3ccccc3c2C1 (stereo not given) | > 10000
CC(C)c1cccc(C(C)C)c1NC(=O)NC1(C(=O)NCC2(c3ccccn3)CCCCC2)CCc2[nH]c3cccc(C(F)(F)F)c3c2C1 (stereo not given) | 3660
CC(C)c1cccc(C(C)C)c1NC(=O)NC1(C(=O)NCC2(c3ccc(Cl)cc3)CC2)CCc2[nH]c3ccccc3c2C1 (stereo not given) | > 10000

Next, values leading:

IC50 [nM] | Structure (SMILES)
1890 | CC(C)c1cccc(C(C)C)c1NC(=O)NC1(C(=O)NCC2(c3ccccn3)CCCCC2)CCc2[nH]c3cccc(OC(F)(F)F)c3c2C1 (stereo not given)
1850 | CCOC(=O)c1cc(NC(=O)NC2(C(=O)NCC3(c4ccccn4)CCCCC3)CCc3[nH]c4ccccc4c3C2)cc(C(=O)OCC)c1 (stereo not given)
1110 | O=C(Nc1ccc(C(F)(F)F)cc1)NC1(C(=O)NCC2(c3ccccn3)CCCCC2)CCc2[nH]c3ccccc3c2C1 (stereo not given)
1010 | CC(C)c1cccc(C(C)C)c1NC(=O)NC1(C(=O)NCC2(c3ccccn3)CCCCC2)CCc2[nH]c3cc(F)ccc3c2C1F (stereo not given)
800 | O=C(Nc1ccc([N+](=O)[O-])cc1)NC1(C(=O)NCC2(c3ccccn3)CCCCC2)CCc2[nH]c3ccccc3c2C1 (stereo not given)
790 | Cc1ccc2[nH]c3c(c2c1)C(C)C(NC(=O)Nc1c(C(C)C)cccc1C(C)C)(C(=O)NCC1(c2ccccn2)CCCCC1)CC3 (stereo in doubt; 23)
700 | Cc1ccc2[nH]c3c(c2c1)C(C)C(NC(=O)Nc1c(C(C)C)cccc1C(C)C)(C(=O)NCC1(c2ccccn2)CCCCC1)CC3 (stereo in doubt; 22)
660 | Cc1cccc2[nH]c3c(c12)CC(NC(=O)Nc1c(C(C)C)cccc1C(C)C)(C(=O)NCC1(c2ccccn2)CCCCC1)CC3 (stereo not given)
620 | Cc1cc([N+](=O)[O-])ccc1NC(=O)NC1(C(=O)NCC2(c3ccccn3)CCCCC2)CCc2[nH]c3ccccc3c2C1 (stereo not given)
350 | CC(C)c1cccc(C(C)C)c1NC(=O)N[C@@](C)(Cc1c[nH]c2ccccc12)C(=O)NCC1(c2ccccn2)CCCCC1
320 | CC(C)c1cccc(C(C)C)c1NC(=O)NC1(C(=O)NCC2(c3ccccn3)CCCCC2)CCc2[nH]c3ccccc3c2C1 (stereo not given)
250 | COc1cccc2[nH]c3c(c12)CC(NC(=O)Nc1c(C(C)C)cccc1C(C)C)(C(=O)NCC1(c2ccccn2)CCCCC1)CC3 (stereo in doubt; 20)
29 | COc1cccc2[nH]c3c(c12)CC(NC(=O)Nc1c(C(C)C)cccc1C(C)C)(C(=O)NCC1(c2ccccn2)CCCCC1)CC3 (single isomer, unassigned; (+))

What follows are compounds tested on HeLa (assay: Cytotoxicity towards HeLa cells was determined). Details: Homo sapiens.
Type: functional, cell-based

Structure (SMILES) | IC50 [nM]
COc1cccc2[nH]c3c(c12)CC(NC(=O)Nc1c(C(C)C)cccc1C(C)C)(C(=O)NCC1(c2ccccn2)CCCCC1)CC3 (single isomer, unassigned; (+)) | > 50000

These compounds were tested against T1, Neuromedin-B receptor (assay: Agonistic activity was determined against human Neuromedin B receptor transfected in HEK293 cells as accumulation levels of inositol phosphate). Details: not given.
Type: functional, cell-based
Outline: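 hNMBR-transfected HEK293 cells (2.5 · 10⁴) labelled overnight at 37 °C in high-glucose DMEM with 25 mM Hepes, 10% dialyzed FBS and myo-[³H]inositol. Compounds added in inositol-free DMEM with 0.3% BSA and 10 mM LiCl, 60 min, 37 °C. Lysis in 20 mM formic acid, 2 h, 4 °C. Inositol phosphates captured on SPA beads and counted next day.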

EC50 [nM] | Structure (SMILES)
1970 | COc1cccc2[nH]c3c(c12)CC(NC(=O)Nc1c(C(C)C)cccc1C(C)C)(C(=O)NCC1(c2ccccn2)CCCCC1)CC3 (single isomer, unassigned; (-))
132 | COc1cccc2[nH]c3c(c12)CC(NC(=O)Nc1c(C(C)C)cccc1C(C)C)(C(=O)NCC1(c2ccccn2)CCCCC1)CC3 (stereo in doubt; 20)
603 | CC(C)c1cccc(C(C)C)c1NC(=O)NC1(C(=O)NCC2(c3ccccn3)CCCCC2)CCc2[nH]c3ccccc3c2C1 (stereo not given)
17.7 | COc1cccc2[nH]c3c(c12)CC(NC(=O)Nc1c(C(C)C)cccc1C(C)C)(C(=O)NCC1(c2ccccn2)CCCCC1)CC3 (single isomer, unassigned; (+))
